MC4R barr agon – activates human MC4R beta-arrestin recruitment; P32245; activation, % at 8.9 µM; 0.98% of 360,000 active; U2OS MC4R beta-arrestin complementation, luminescence; percent of melanotan II response, DMSO zero; AID 540308;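 active = activation above a per-plate cutoff, the mean activation of sample wells on that plate plus 3 SD, cut at about 8% in these data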
MC4R antag cAMP – human MC4R antagonism in cAMP assay; P32245; MC4R-expressing cells, MTII-stimulated cAMP, LANCE TR-FRET; inhibition, % at 6.5 µM; 0.48% of 360,000 active;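 active = inhibition above its plate's cutoff, the mean of tested wells on that plate plus 3 SD, cut at about 29% in these data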
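Material – human MC4R-expressing U2OS cells · Repeats – no replicates · Detection – TR-FRET with Eu-cAMP and labeled anti-cAMP, 671 nm · Times – compound 30 min, challenge 1 h, detection 1 h · Compound – single nominal compound dose of 6.5 µM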
TLR4 MyD88 comp – inhibitors of human TLR4-MyD88 binding. O00206+Q99836. HeLa CL3-4 TLR4/MyD88 BLA complementation, FRET ratio. inhibition, % at 8.4 µM. 0.18% of 200,000 active. AID 861; in the data active = inhibition above about 25%
beta cell repl – inducers of beta-cell replication in MIN6 cells; MIN6 cells proliferation, ATPlite luminescence, 48 h; cells starved in 0.2% serum; 100% = growth in 10% serum; proliferation, % at 10 µM; 0.29% of 330,000 active;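 active = compounds whose signal lies at least 3.5 SD above the mean of all wells on their plate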
TLR9-MyD88 inh – blocks human TLR9 binding to MyD88; CHO BLA complementation TLR9-MyD88, CCF4 FRET ratio; inhibition, % at 4.98 µM; 0.21% of 340,000 active;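 active = inhibition above the mean over all tested compounds plus 3 SD, cut at about 21% in these data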
NOD2 RIPK2 PPI – blocks binding of human NOD2 to RIPK2. CHO BLA complementation NOD2-RIPK2, CCF4 ratio. inhibition, % at 4.98 µM. 0.38% of 360,000 active; in the data active = inhibition above about 21%
Large screens that a line does not name were inactive. Compounds with a hit are over-represented: about 2.1% of the library has one in this group of screens.

c1ccc(-[n+]2nc(Nc3cccc4ccccc34)sc2-c2c3ccccc3cc3ccccc23)cc1	TLR9-MyD88 inh 44, NOD2 RIPK2 PPI 51 (no result: TLR4 MyD88 comp)
Cc1cc(NC(=O)CCS(=O)(=O)c2nc(-c3ccccc3)cc(C(F)(F)F)n2)no1	NOD2 RIPK2 PPI 23 (no result: TLR4 MyD88 comp)
Cc1cccn2c(=O)c3cc(C(=O)NCCN4CCOCC4)c(=N)n(Cc4ccc(F)cc4)c3nc12	none (no result: TLR4 MyD88 comp)
Cc1ccc(/C=N/NC(=O)c2nnn(-c3nonc3N)c2CSc2ccccc2)s1	none (no result: TLR4 MyD88 comp)
CCOc1ccc(Nc2nc(N)nc(CCl)n2)cc1	MC4R barr agon 12 (no result: TLR4 MyD88 comp)
COc1cc(OC)cc(C(=O)NCC(=O)Nc2ccc(-c3ccccc3)cc2)c1	none (no result: TLR4 MyD88 comp)
O=C(C(=O)N1CCN(c2cccc(Cl)c2)CC1)c1c[nH]c2ccccc12	MC4R barr agon 8.5
CC(=O)C1CCC2C3CC=C4CC(SC(=N)N)CCC4(C)C3CCC12C (centres undefined)	MC4R barr agon 15 (no result: TLR4 MyD88 comp, beta cell repl)
Cc1cccn2c(=O)nc(SCC(=O)NCc3ccc(F)cc3)nc12	none (no result: TLR4 MyD88 comp)
Cc1cc(C)cc(NC(=O)Nc2ccc(-n3ccc(C(F)(F)F)n3)cc2)c1	MC4R barr agon 8.8 (no result: TLR4 MyD88 comp)
CCCCNC(=O)CSc1nc2ccccc2c(=O)n1CC1COc2ccccc2O1 (centres undefined)	MC4R barr agon 9.4
O=C(COc1ncnc2ccccc12)NCC1CCCO1 (centres undefined)	none
CCCc1nnc(SCC(=O)NC2CC2)n1C	none (no result: TLR4 MyD88 comp)
Cc1ccc(-c2nc3ccccc3o2)cc1NC(=S)NC(=O)c1cccs1	MC4R barr agon 23
COc1cccc(/C=C/C(=O)OCC(=O)c2ccc3c(c2)NC(=O)CO3)c1	MC4R barr agon 8.5 (no result: TLR4 MyD88 comp)
Cc1cccc(-c2nnc3n2N=C(c2ccccc2Br)CS3)c1	beta cell repl 7.3
CCCCNc1cnn(-c2ccccc2)c(=O)c1Cl	none
O=C(O)CNC(=O)c1ccc(NC(=O)/C(=C/c2cccc([N+](=O)[O-])c2)NC(=O)c2ccco2)cc1	none (no result: TLR4 MyD88 comp)
CCc1ccc(OCC(=O)NC(=S)Nc2ccc(S(=O)(=O)NC3CCCCC3)cc2)cc1	MC4R barr agon 8.3
O=[N+]([O-])c1ccccc1N/N=C/c1c[nH]c2ccccc12	none
Cc1cc(C(=O)OCC(=O)Nc2nc(-c3ccccc3)cs2)c(C)o1	MC4R barr agon 8.5
Cc1ccnc(Nc2nc(-c3ccc(O)cc3)cs2)c1	none (no result: TLR4 MyD88 comp)
COc1ccc(CNCCC(c2ccc(OC(C)C)cc2)C(C)C)cc1OC (centres undefined)	none
COc1ccc(-c2nc(C#N)c(N3CCc4ccccc4C3)o2)cc1OC	MC4R barr agon 12
COc1ccc2[nH]cc(S(=O)(=O)c3ccc(C)cc3)c2c1	none
Cc1cc(NC(=O)c2ccc(Br)c([N+](=O)[O-])c2)no1	MC4R barr agon 9.3
CCCCCCn1c(SCC(=O)Nc2cc(C)on2)nc2ccccc2c1=O	MC4R barr agon 12
O=C(Nc1cccnc1Cl)c1cc(-c2cccc(O)c2)on1	MC4R barr agon 12 (no result: TLR4 MyD88 comp)
CC(=O)c1sc(NC(=O)CSCc2c(C)noc2C)nc1-c1ccccc1	none (no result: TLR4 MyD88 comp)
CCc1ccc(Nc2cnn(-c3nc4ccccc4s3)c(=O)c2Cl)cc1	MC4R barr agon 8.2
CCOc1ccc2oc(C(=O)Nc3ccc(N4CCOCC4)cc3)c(C)c2c1	MC4R barr agon 9.3
O=C(c1cccc(C(F)(F)F)c1)N1CCc2c([nH]c3ccccc23)C1C(F)(F)F (centres undefined)	MC4R barr agon 8.8 (no result: TLR4 MyD88 comp)
O=C(N/C=N/O)C(c1ccccc1)c1ncc(C(F)(F)F)cc1Cl (centres undefined)	none (no result: TLR4 MyD88 comp)
O=C(Cc1c(Cl)cccc1Cl)NCCc1ccc(Cl)cc1	MC4R barr agon 9.3

Compound activity (PubChem BioAssay)
